Source: ChEMBL document CHEMBL5696442, “Discovery of type II inhibitors of TGFβ-activated kinase 1 (TAK1) and mitogen-activated protein kinase kinase kinase kinase 2 (MAP4K2)” (J Med Chem, 2015)
Calls of active or inactive are those of the source. The calls are words filed in the database; no cut-off is given here.

Key:
[1] = biological target: Mitogen-activated protein kinase kinase kinase 20 (Homo sapiens, UniProt Q9NYL2); assay: Inhibition of ZAK Lys1 labeling site in human Huh-7 cells at 1 uM by KiNativ Profiling analysis relative to control; assay type: cell-based
Sequence of Mitogen-activated protein kinase kinase kinase 20 (Q9NYL2 2-800 limits assumed): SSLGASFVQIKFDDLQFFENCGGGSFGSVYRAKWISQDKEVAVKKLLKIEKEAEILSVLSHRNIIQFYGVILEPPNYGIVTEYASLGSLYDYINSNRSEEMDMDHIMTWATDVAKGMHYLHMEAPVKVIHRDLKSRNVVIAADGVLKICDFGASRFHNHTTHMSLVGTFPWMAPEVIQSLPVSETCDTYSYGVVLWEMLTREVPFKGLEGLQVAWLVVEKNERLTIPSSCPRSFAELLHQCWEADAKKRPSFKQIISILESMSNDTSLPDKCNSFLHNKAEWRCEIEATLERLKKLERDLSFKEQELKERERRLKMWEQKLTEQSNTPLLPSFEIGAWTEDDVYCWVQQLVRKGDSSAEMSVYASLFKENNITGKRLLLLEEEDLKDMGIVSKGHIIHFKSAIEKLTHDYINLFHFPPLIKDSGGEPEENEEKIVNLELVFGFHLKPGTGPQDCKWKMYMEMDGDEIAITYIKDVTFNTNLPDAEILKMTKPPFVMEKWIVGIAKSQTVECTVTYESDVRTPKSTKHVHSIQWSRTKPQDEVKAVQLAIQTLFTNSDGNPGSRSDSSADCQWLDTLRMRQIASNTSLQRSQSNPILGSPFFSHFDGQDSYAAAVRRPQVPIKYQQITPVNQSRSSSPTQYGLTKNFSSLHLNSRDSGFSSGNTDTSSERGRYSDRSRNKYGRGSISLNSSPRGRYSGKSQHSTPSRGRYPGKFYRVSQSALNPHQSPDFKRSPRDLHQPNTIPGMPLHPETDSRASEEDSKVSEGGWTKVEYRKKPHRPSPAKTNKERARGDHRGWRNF

[2] = biological target: Epidermal growth factor receptor (Homo sapiens) (UniProt P00533); assay: Inhibition of EGFR ACT labeling site in human Huh-7 cell lysate at 1 uM by KiNativ Profiling analysis relative to control; assay type: subcellular
Sequence of Epidermal growth factor receptor (Homo sapiens) (P00533 whole entry): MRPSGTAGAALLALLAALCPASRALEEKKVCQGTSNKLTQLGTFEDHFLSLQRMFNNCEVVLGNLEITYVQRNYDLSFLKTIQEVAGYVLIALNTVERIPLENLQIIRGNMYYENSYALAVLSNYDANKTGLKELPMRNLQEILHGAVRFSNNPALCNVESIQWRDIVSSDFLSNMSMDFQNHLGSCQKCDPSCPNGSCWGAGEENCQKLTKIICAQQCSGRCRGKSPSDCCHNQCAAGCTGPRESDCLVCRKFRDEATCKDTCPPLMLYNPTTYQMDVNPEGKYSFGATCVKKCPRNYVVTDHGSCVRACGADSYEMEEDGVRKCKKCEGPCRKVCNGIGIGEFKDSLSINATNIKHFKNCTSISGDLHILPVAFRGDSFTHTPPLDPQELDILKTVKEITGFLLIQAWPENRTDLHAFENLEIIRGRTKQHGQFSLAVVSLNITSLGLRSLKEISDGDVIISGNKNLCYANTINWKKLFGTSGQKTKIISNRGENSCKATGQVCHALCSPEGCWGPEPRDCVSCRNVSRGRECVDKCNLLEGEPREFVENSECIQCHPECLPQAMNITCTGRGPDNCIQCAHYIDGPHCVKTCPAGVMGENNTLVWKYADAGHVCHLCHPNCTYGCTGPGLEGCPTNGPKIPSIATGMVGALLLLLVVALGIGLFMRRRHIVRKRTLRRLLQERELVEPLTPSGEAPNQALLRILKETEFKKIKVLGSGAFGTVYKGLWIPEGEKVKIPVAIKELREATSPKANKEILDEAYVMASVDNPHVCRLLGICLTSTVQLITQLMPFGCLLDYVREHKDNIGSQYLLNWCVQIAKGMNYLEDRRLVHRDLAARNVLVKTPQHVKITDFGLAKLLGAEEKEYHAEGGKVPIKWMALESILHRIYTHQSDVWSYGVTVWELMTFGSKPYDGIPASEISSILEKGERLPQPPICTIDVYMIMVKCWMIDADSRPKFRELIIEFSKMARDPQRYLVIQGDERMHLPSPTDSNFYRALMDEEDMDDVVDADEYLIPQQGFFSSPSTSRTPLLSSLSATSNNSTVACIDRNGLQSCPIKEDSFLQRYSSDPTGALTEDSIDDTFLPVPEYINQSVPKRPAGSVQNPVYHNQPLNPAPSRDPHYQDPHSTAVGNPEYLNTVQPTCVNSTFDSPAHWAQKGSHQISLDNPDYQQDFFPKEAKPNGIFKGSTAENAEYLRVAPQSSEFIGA

[3] = biological target: Interferon-induced, double-stranded RNA-activated protein kinase (Homo sapiens) (UniProt P19525); assay: Inhibition of PRKR (unknown origin) at 10 uM by Ambit Kinomescan binding assay
Sequence of Interferon-induced, double-stranded RNA-activated protein kinase (Homo sapiens) (P19525 whole entry): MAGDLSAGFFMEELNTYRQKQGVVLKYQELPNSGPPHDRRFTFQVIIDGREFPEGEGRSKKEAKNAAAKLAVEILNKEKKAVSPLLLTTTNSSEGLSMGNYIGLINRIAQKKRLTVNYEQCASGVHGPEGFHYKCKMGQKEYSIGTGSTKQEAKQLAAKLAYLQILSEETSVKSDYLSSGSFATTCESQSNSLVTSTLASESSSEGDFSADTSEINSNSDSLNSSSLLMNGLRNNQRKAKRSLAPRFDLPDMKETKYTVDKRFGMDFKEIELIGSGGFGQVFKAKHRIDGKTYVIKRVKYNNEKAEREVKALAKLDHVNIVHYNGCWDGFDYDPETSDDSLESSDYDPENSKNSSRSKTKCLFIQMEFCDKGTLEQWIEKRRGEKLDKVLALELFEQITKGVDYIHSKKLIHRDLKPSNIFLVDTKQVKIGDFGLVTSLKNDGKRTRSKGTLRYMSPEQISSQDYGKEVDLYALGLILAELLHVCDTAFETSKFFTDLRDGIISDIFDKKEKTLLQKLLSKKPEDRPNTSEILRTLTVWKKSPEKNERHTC

[4] = biological target: T1, Mitogen-activated protein kinase kinase kinase 15 (Homo sapiens) (UniProt Q6ZN16); assay: Inhibition of MAP3K15 Lys1 labeling site harbouring IAIKEIPERDSR in human A-375 cells at 5 uM by KiNativ Profiling analysis relative to control; assay type: cell-based
T1 sequence (whole entry): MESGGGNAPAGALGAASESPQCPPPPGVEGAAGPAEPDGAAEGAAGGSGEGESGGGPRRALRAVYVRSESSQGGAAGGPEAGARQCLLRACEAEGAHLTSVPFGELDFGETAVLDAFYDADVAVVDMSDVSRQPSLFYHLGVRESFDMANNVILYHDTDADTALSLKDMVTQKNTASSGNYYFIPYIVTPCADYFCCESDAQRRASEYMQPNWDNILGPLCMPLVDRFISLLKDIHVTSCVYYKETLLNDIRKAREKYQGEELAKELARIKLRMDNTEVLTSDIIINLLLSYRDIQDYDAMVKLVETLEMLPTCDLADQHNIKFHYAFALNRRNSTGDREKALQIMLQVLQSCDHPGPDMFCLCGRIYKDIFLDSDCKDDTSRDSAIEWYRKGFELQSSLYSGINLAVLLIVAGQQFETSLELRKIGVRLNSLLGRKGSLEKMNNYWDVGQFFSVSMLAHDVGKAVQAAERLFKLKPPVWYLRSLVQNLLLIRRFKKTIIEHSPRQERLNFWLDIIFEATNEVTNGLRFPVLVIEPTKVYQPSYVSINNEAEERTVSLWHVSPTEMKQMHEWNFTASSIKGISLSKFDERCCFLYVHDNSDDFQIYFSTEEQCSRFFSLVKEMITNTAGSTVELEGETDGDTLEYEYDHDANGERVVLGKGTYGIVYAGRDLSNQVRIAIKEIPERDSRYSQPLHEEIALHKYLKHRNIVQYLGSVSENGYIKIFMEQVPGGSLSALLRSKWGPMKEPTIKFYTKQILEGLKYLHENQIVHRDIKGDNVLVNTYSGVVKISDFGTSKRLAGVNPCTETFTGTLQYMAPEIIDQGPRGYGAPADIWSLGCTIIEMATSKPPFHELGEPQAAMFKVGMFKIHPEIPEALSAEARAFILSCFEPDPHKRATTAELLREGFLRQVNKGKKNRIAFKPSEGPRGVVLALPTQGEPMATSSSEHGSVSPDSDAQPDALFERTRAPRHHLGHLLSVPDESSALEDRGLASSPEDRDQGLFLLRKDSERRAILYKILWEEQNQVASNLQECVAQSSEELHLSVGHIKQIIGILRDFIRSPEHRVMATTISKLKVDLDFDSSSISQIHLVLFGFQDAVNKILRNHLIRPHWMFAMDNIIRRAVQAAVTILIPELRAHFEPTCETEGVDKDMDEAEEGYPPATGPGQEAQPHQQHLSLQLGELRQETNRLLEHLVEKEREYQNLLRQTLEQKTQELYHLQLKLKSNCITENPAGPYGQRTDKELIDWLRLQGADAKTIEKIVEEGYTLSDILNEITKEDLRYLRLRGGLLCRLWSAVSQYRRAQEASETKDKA

[5] = biological target: Protein-tyrosine kinase 2-beta (Homo sapiens) (UniProt Q14289); assay: Inhibition of PYK2 (unknown origin) at 1 uM by Ambit Kinomescan binding assay relative to control
Sequence of Protein-tyrosine kinase 2-beta (Homo sapiens) (Q14289 whole entry, looked up): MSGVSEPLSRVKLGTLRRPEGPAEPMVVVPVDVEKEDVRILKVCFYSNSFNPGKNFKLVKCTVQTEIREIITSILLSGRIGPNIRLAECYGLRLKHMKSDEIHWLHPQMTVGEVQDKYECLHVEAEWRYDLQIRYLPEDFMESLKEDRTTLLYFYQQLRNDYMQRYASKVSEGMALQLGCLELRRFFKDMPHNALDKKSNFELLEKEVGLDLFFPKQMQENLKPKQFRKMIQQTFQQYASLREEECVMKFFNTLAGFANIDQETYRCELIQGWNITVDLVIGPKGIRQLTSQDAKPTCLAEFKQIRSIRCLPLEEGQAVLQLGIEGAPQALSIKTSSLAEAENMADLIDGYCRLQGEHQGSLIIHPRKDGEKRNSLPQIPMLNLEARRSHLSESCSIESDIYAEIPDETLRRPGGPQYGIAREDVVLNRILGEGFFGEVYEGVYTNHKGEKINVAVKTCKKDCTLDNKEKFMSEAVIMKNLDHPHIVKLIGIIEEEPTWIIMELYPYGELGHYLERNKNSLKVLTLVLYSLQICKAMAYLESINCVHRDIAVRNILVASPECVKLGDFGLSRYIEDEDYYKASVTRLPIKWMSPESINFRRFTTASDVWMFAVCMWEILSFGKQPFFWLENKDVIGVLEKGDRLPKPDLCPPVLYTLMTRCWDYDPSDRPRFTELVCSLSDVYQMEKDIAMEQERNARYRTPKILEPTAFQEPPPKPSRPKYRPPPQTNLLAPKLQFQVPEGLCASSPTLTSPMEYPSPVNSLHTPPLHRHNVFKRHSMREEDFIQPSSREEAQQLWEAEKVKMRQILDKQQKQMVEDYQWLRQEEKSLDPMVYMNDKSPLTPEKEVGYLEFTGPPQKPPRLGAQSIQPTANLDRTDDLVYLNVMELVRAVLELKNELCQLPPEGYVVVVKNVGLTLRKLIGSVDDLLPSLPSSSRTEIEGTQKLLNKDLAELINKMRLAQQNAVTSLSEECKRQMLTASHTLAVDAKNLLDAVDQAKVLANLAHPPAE

[6] = biological target: Protein kinase C theta type (Homo sapiens) (UniProt Q04759); assay: Inhibition of PRKCQ (unknown origin) at 1 uM by Ambit Kinomescan binding assay relative to control
Sequence of Protein kinase C theta type (Homo sapiens) (Q04759 whole entry, looked up): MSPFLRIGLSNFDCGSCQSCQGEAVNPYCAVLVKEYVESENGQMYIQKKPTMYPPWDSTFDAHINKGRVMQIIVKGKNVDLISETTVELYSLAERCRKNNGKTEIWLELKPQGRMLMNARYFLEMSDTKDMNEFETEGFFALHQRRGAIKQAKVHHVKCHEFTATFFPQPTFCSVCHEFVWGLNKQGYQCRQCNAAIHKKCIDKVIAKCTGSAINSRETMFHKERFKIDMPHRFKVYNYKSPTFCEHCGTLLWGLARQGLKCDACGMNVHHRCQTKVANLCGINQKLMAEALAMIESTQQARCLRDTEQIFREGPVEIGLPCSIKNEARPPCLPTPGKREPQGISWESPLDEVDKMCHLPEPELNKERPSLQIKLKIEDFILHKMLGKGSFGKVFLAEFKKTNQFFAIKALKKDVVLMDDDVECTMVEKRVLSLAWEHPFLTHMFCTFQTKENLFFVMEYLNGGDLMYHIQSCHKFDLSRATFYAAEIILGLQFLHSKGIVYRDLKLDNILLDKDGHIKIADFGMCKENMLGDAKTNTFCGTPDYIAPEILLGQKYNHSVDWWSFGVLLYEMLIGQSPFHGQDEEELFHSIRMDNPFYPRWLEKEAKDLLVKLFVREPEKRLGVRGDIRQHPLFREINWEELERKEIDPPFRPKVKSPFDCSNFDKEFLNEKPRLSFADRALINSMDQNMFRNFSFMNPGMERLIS
Procedure, shortened: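 In vitro ATP-site competition binding assay against a panel of over 420 kinases (KinomeScan), with compound tested at 10 or 1 μM.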

[7] = biological target: T2, Serine/threonine-protein kinase ULK1 (Homo sapiens) (UniProt O75385); assay: Inhibition of ULK1 (unknown origin) at 1 uM by Ambit Kinomescan binding assay relative to control
T2 sequence (whole entry): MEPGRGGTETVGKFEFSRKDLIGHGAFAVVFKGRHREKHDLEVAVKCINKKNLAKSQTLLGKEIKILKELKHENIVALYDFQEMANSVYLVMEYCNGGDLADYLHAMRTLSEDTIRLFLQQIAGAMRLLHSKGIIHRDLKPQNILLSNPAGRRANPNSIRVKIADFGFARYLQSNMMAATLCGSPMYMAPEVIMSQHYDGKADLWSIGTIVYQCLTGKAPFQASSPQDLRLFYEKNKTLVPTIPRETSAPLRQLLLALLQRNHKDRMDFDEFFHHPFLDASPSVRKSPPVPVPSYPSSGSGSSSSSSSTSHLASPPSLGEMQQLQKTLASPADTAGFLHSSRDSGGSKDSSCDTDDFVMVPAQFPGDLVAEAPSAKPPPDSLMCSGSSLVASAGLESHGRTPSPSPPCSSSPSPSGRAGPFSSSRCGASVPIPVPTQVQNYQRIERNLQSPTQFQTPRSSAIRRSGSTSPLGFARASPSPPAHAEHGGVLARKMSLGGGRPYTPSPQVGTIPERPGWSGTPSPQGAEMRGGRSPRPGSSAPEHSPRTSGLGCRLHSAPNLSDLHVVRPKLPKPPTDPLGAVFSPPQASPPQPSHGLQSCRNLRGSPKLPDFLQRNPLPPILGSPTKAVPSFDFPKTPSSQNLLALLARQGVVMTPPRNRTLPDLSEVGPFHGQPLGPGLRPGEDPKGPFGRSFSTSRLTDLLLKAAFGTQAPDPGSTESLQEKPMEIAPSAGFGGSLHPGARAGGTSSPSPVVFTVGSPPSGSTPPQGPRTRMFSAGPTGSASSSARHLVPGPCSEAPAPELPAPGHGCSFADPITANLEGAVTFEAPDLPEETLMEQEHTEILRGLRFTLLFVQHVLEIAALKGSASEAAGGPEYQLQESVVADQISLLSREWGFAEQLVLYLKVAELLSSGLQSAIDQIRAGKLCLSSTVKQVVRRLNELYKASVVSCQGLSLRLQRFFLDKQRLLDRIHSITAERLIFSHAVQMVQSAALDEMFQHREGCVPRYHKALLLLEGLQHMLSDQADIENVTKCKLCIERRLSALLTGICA

[8] = tested on: Tyrosine-protein kinase ABL1 (Homo sapiens), P00519 [F317I]; assay: Inhibition of nonphosphorylated ABL1 F317I mutant (unknown origin) at 1 uM by Ambit Kinomescan binding assay relative to control

`CNc1cc(Oc2cc(C(=O)Nc3cc(N4CCN(C)CC4)cc(C(F)(F)F)c3)ccc2C)ncn1` was tested, and the inhibition [1] was 13.8% and the inhibition [2] was -3.2%.
With `CCN1CCN(Cc2ccc(NC(=O)c3ccc(C)c(Oc4ccnc5[nH]ccc45)c3)cc2C(F)(F)F)CC1` the inhibition [3] was “inactive” and the inhibition [4] was -3.2%.
`CCN1CCN(Cc2ccc(NC(=O)c3ccc(C)c(/C=C/c4cnc5[nH]ccc5c4OC)c3)cc2C(F)(F)F)CC1` gave an inhibition [5] of 19%, an inhibition [6] of 83% and an inhibition [7] of 68%. For the same molecule, the inhibition [8] was 19%.
